Data: ChEMBL document CHEMBL3272327, “Hypocholesterolemic activity of 1,3-bis(substituted phenoxy)-2-propanones” (J Med Chem, 1976)

What was measured:
[1] = tested on: Rattus norvegicus; experiment: Decrease in lipase level in rat liver at 10 mg/kg/day administered for 16 days (reference value: 100 +/- 39%); type: functional; design: scale not given: the % may be the effect or the level left
[2] = tested on: Rattus norvegicus; experiment: Effect on liver weight in rat at 1 mg/kg/day administered for 16 days measured 24 hrs after last drug dosage relative to total body weight (reference value: 4.22 +/- 0.29%); type: ADME, organism-based; conditions: in vivo
[3] = tested on: Rattus norvegicus; experiment: Effect on liver weight in rat at 50 mg/kg/day administered for 16 days measured 24 hrs after last drug dosage relative to total body weight (reference value: 4.22 +/- 0.29%); type: ADME, organism-based; conditions: in vivo
[4] = tested on: Rattus norvegicus; experiment: Effect on kidney weight in rat at 1 mg/kg/day administered for 16 days measured 24 hrs after last drug dosage relative to total body weight (reference value: 0.92 +/- 0.04%); type: ADME, organism-based; conditions: in vivo
[5] = tested on: Rattus norvegicus; experiment: Effect on kidney weight in rat at 50 mg/kg/day administered for 16 days measured 24 hrs after last drug dosage relative to total body weight (reference value: 0.92 +/- 0.04%); type: ADME, organism-based; conditions: in vivo
[6] = tested on: Rattus norvegicus; experiment: Effect on vas deferens and epididymis weight in rat at 1 mg/kg/day administered for 16 days measured 24 hrs after last drug dosage relative to total body weight (reference value: 0.22 +/- 0.04%); type: ADME, organism-based; conditions: in vivo
[7] = tested on: Rattus norvegicus; experiment: Effect on testes weight in rat at 1 mg/kg/day administered for 16 days measured 24 hrs after last drug dosage relative to total body weight (reference value: 1.08 +/- 0.08%); type: ADME, organism-based, Testis; conditions: in vivo
[8] = tested on: Rattus norvegicus; experiment: Effect on vesicular gland weight in rat at 1 mg/kg/day administered for 16 days measured 24 hrs after last drug dosage relative to total body weight (reference value: 0.10 +/- 0.04%); type: ADME, organism-based; conditions: in vivo
[9] = tested on: Rattus norvegicus; experiment: Hypocholesterolemic activity in rat assessed as [14C]palmitic acid level in heart at 10 mg/kg/day administered for 1 week measured after 22 hrs on day 7 by scintillation counting analysis (reference value: 0.23 +/- 0.10%); type: functional
Summary of the method: (§1)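 Male Sprague-Dawley rats on lab chow dosed orally once daily for 1 week at 10 mg/kg/day, suspended in 1% CMC, or given vehicle alone. On day 7, 5 μCi [1-14C]palmitic acid given orally. Killed after 22 hr; organs made into 10% water homogenates. Aliquots of 0.1 cc of homogenate, urine, blood or feces were digested and scintillation counted. Output is % of dose per tissue, N = 6.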

[10] = tested on: Rattus norvegicus; experiment: Hypocholesterolemic activity in rat assessed as [14C]palmitic acid level in lung at 10 mg/kg/day administered for 1 week measured after 22 hrs on day 7 by scintillation counting analysis (reference value: 0.53 +/- 0.15%); type: functional; summary of the method: as §1
[11] = tested on: Rattus norvegicus; experiment: Hypocholesterolemic activity in rat assessed as [14C]palmitic acid level in brain at 10 mg/kg/day administered for 1 week measured after 22 hrs on day 7 by scintillation counting analysis (reference value: 0.07 +/- 0.04%); type: functional; summary of the method: as §1
[12] = tested on: Rattus norvegicus; experiment: Hypocholesterolemic activity in rat assessed as [14C]palmitic acid level in urine at 10 mg/kg/day administered for 1 week measured after 22 hrs on day 7 by scintillation counting analysis (reference value: 3.31 +/- 1.37%); type: functional; summary of the method: as §1
[13] = tested on: Rattus norvegicus; experiment: Hypocholesterolemic activity in rat assessed as [14C]cholesterol level in heart at 10 mg/kg/day administered for 1 week measured after 22 hrs on day 7 by scintillation counting analysis (reference value: 0.39 +/- 0.13%); type: functional
Summary of the method: (§2)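 Male rats were dosed orally for 1 week (10 mg/kg/day) or with 1% CMC. On day 7 they received 5 μCi [4-14C]cholesterol orally and were killed after 22 hr. Organs were homogenized (10% in water); 0.1-cc aliquots of homogenate, urine, blood or feces were digested with Protosol. Samples were counted in toluene/Triton X-100 (2:1) scintillant with 0.4% PPO and 0.01% POPOP. Results are % of dose per tissue, N = 6.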

[14] = tested on: Rattus norvegicus; experiment: Hypocholesterolemic activity in rat assessed as [14C]cholesterol level in brain at 10 mg/kg/day administered for 1 week measured after 22 hrs on day 7 by scintillation counting analysis (reference value: 0.12 +/- 0.04%); type: functional; summary of the method: as §2
[15] = tested on: Rattus norvegicus; experiment: Hypocholesterolemic activity in rat assessed as [14C]cholesterol level in testes at 10 mg/kg/day administered for 1 week measured after 22 hrs on day 7 by scintillation counting analysis (reference value: 0.24 +/- 0.17%); type: functional, Testis; summary of the method: as §2
[16] = tested on: Rattus norvegicus; experiment: Hypocholesterolemic activity in rat assessed as [14C]cholesterol level in large intestine at 10 mg/kg/day administered for 1 week measured after 22 hrs on day 7 by scintillation counting analysis (reference value: 19.12 +/- 5.62%); type: functional; summary of the method: as §2
[17] = tested on: Rattus norvegicus; experiment: Hypocholesterolemic activity in Sprague-Dawley rat assessed as serum cholesterol level at 10 mg/kg/day, po administered via intubation measured on day 16 by Liebermann-Burchard reaction (reference value: 100%); type: functional
[18] = tested on: Rattus norvegicus; experiment: Hypocholesterolemic activity in Sprague-Dawley rat assessed as serum cholesterol level at 10 mg/kg/day, po administered via intubation measured on day 4 by Liebermann-Burchard reaction (reference value: 100%); type: functional
[19] = tested on: Rattus norvegicus; experiment: Effect on body weight in rat at 1 mg/kg/day administered for 16 days measured on day 7 (reference value: 173 +/- 12 gms); type: ADME, organism-based; conditions: in vivo, 384 h
Summary of the method: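 Male Sprague-Dawley rats with chow and water ad libitum. Compound suspended in 1% CMC-water and given orally by intubation needle at 11:00 a.m., 1, 5, 10 or 50 mg/kg/day, for 16 days. Body weight (g) recorded on days 0, 7 and 16. N = 8.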

[20] = tested on: Rattus norvegicus; experiment: Hypocholesterolemic activity in Sprague-Dawley rat assessed as serum cholesterol level at 50 mg/kg/day, po administered via intubation measured on day 4 by Liebermann-Burchard reaction (reference value: 100 +/- 7%); type: functional
[21] = tested on: Rattus norvegicus; experiment: Hypocholesterolemic activity in Sprague-Dawley rat assessed as serum cholesterol level at 1 mg/kg/day, po administered via intubation measured on day 10 by Liebermann-Burchard reaction (reference value: 100 +/- 7%); type: functional
[22] = tested on: Rattus norvegicus; experiment: Hypocholesterolemic activity in Sprague-Dawley rat assessed as serum cholesterol level at 5 mg/kg/day, po administered via intubation measured on day 10 by Liebermann-Burchard reaction (reference value: 100 +/- 7%); type: functional
[23] = tested on: Rattus norvegicus; experiment: Effect on glycogen content in rat liver at 10 mg/kg/day administered for 16 days (reference value: 100 +/- 24%); type: ADME, organism-based; conditions: in vivo, 384 h
[24] = tested on: Rattus norvegicus; experiment: Increase in lipase level in rat serum at 10 mg/kg/day administered for 16 days relative to control; type: functional
Summary of the method: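 Male Sprague-Dawley rats on rodent chow and water ad libitum; compound suspended in 1% CMC-H2O, 10 mg/kg/day by oral intubation, dose set from weekly weights; controls given 1% CMC. Serum lipase measured with a commercial serum lipase kit after 16 days of dosing; value given as percent of control, N = 8; p by Student's t test.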

Cc1ccc(OCC(=O)COc2ccc(C)cc2)cc1
Activity [1]: 68% | Activity [2]: 4% | Activity [3]: 4.57% | Activity [4]: 0.79% | Activity [5]: 0.88% | Activity [6]: 0.23% | Activity [7]: 1.12% | Activity [8]: 0.19% | Activity [9]: 0.26% | Activity [10]: 0.5% | Activity [11]: 0.08% | Activity [12]: 1.82% | Activity [13]: 0.58% | Activity [14]: 0.16% | Activity [15]: 0.33% | Activity [16]: 12.84% | Activity [17]: 58% | Activity [18]: 77% | Activity [19]: 166 g | Activity [20]: 86% | Activity [21]: 71% | Activity [22]: 58% | Activity [23]: 118% | fold change (FC) [24]: 2
